KCC2 mod = KCC2 cotransporter modulators, thallium flux, primary screen, cell-based, HEK293 KCC2, FluoZin-2 fluorescence, MLSMR | Solute carrier family 12 member 5 (Homo sapiens), Q9H2X9 | KCC2 cells, thallium flux FluoZin-2 fluorescence | B-score of Tl+ flux slope (higher = more flux/activation; lower = inhibition) at 10 µM | 2.2% of 190,000 active | AID 1456, 2008;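 active means thallium flux slope and its plate-corrected score both differing from the plate sample mean at a set confidence after two filtering rounds, in either direction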;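 further: slope of fluorescence scaled to starting intensity during 10 to 20 s after thallium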
SKKanGAS inh = S. pyogenes SKKanGAS growth inhibitors in kanamycin, primary screen, streptokinase expression inhibitor project, SKKanGAS strain, BacTiter-Glo luminescence; 1.3% of 300,000 active; AID 1662, 2009; inhibition, % at 7.5 µM; 6 h;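 active means mean replicate score, as percent of positive control median, at least 50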;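 further: strain carries kanamycin resistance gene driven by streptokinase promoter and grows in 40 µg/ml kanamycin; loss of luminescence reflects streptokinase promoter inhibition or plain growth inhibition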
Rad51 HR inh = human RAD51 strand exchange inhibitors, primary screen, biochemical, fluorescence; hRad51 DNA strand exchange, fluorescence dequenching; inhibition, % at 10 µM; 0.085% of 200,000 active;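 active means inhibition above 40% at the single screening dose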
Target sequence (Q06609 whole entry, looked up): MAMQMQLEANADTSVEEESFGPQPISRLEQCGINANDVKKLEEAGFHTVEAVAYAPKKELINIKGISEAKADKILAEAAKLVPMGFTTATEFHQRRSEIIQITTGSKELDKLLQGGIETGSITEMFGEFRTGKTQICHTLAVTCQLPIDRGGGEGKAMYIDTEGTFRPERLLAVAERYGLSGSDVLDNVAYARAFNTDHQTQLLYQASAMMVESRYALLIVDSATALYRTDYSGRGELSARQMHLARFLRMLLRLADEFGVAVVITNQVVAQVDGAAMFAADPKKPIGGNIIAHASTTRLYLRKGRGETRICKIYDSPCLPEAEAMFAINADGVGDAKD
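material = hRad51 filaments on single-stranded DNA | reagent = Donor/quencher-labelled 47-bp dsDNA substrate | compound = 10 µM final, single point | schedule = strand-exchange reaction 15 min at room temperature | measured by = fluorescein emission 520 nm, excitation 485 nm | read-out basis = % inhibition versus plate control and blank means | benchmarks = plate controls and plate blanks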
WT yeast gro inh = growth inhibition of WT strain, primary screen, mitochondrial fusion inhibitor project, WT and mutant strains, chemical genetic; mitochondrial fusion phenotypic screen; inhibition, % at 10 µM; 2.1% of 190,000 active; AID 1362, 2008; in the data active means inhibition above about 58%; tested in S. cerevisiae
Autophagy mod = autophagy modulators in MEF cells, primary screen, imaging, high-content, MEF GFP-LC3 | calls only at 10 µM (by protocol) | 0.98% of 190,000 active | MEF GFP-LC3 puncta imaging; test concentration mostly 10 µM;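 active means percentage of spot-positive cells more than 3 SD above its plate mean, without a fluorescence outlier flag or 80% toxicity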
Ins promoter up = insulin promoter activators in MIN6 cells, imaging, high-content screening, mouse beta cells. MIN6 insulin promoter-GFP reporter; stronger effect = higher value. z-score at 5 µM. 0.3% of 190,000 active. AID 1625, 2009;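 active means z-score above 3 at 5 µM with at least 500 cells counted in the well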
Of the large screens only hits and unclear results are named; the others gave an inactive call. The list is not random: actives were taken first. Their share in the collection is about 4.2%.

COc1ccc(/C=N/Nc2cc(N(C)C)nc(N(C)C)n2)cc1	none
O=C(COc1ccccc1Cl)NCCCNC(=O)c1ccco1	none (no result: KCC2 mod, Rad51 HR inh, WT yeast gro inh, Autophagy mod, Ins promoter up)
O=C(Nc1cccc(F)c1)c1cc(S(=O)(=O)NCCC2=CCCCC2)ccc1F	WT yeast gro inh 60.2
CCOc1ccc(-c2nc3n(c(=O)c2C#N)CCCS3)cc1	SKKanGAS inh 58 (no result: KCC2 mod)
CCN(CC)c1ccc(/C=N/NC(=O)CNC(=O)C2COc3ccccc3O2)c(O)c1 (centres undefined)	SKKanGAS inh 58.5 (no result: KCC2 mod, Rad51 HR inh, WT yeast gro inh, Autophagy mod, Ins promoter up)
COc1ccc(/C=N/Nc2nc(-c3ccc(Cl)cc3)cc(C(F)(F)F)n2)cc1OC	WT yeast gro inh 63 (no result: Ins promoter up)
Cc1nc2cc(Cl)c(Cl)cc2n1-c1ccccn1	none (no result: KCC2 mod, Rad51 HR inh, WT yeast gro inh, Autophagy mod, Ins promoter up)
O=C(c1ccccn1)N1N=C2/C(=C/c3ccc(F)cc3)CCCC2C1c1ccc(F)cc1 (centres undefined)	WT yeast gro inh 74.5
Cc1ccc(S(=O)(=O)c2c(C)nn(C(C)(C)C)c2OC(=O)CC(C)C)cc1	WT yeast gro inh 69.5
O=c1nc(N2CCCC2)nc(N2CCCC2)[nH]1	none (no result: KCC2 mod, Rad51 HR inh, WT yeast gro inh, Autophagy mod, Ins promoter up)
CN(C)S(=O)(=O)c1cccc2nsnc12	none (no result: KCC2 mod)
Cc1ccc(C)c(NC(=O)CSc2nnc(-c3ccco3)o2)c1	none
Cc1ccc(S(=O)(=O)N2CCCC(C(=O)Nc3ccc(C(=O)O)cc3)C2)cc1Cl (centres undefined)	none
COCCN(C(=O)CSc1nnc(Nc2ccccc2F)s1)c1c(N)n(Cc2ccccc2)c(=O)[nH]c1=O	none
Cc1ccc(C(c2nnnn2CC2CCCO2)N2CCN(Cc3ccccc3)CC2)cc1 (centres undefined)	none
CCCCCCc1c(C)c2ccc(OCC(=O)N[C@@H](Cc3ccccc3)C(=O)O)cc2oc1=O	none (no result: KCC2 mod, Rad51 HR inh, WT yeast gro inh, Autophagy mod, Ins promoter up)
Cc1cc(NC(=O)c2c(C)noc2C)no1	none (no result: WT yeast gro inh, Autophagy mod)
CCCN1C(=O)c2ccccc2NC1c1ccc(OC)c(CSc2ccccn2)c1 (centres undefined)	WT yeast gro inh 63.6
CCOC(=O)CC(NS(=O)(=O)c1ccc(OC)c(C)c1)c1cccc([N+](=O)[O-])c1 (centres undefined)	Autophagy mod active (no result: Ins promoter up)
O=C(O)c1cn(C2CC2)c2cc(N3CCOCC3)c(F)cc2c1=O	none (no result: SKKanGAS inh, Rad51 HR inh, WT yeast gro inh, Ins promoter up)
COc1ccc(NC(=O)c2cccnc2Sc2ccccc2)c(OC)c1	none
Cc1csc(N/N=C/c2ccc([N+](=O)[O-])cc2)n1	none (no result: KCC2 mod, Rad51 HR inh, WT yeast gro inh, Autophagy mod, Ins promoter up)
O=C(COC(=O)Cc1ccccc1[N+](=O)[O-])NCc1ccc(F)cc1	none
CCS(=O)(=O)N1CCCC(C(=O)N2CCc3ccccc3C2)C1 (centres undefined)	none (no result: KCC2 mod, Rad51 HR inh)
COCCn1c(N)c(C(=O)NCC2CCCO2)c2nc3ccccc3nc21 (centres undefined)	none
COc1ccccc1-n1c(SCC(=O)Nc2cc(C)on2)nc2c(c1=O)SCC2	Autophagy mod active (no result: KCC2 mod)
COc1cc(C=C(c2nc3ccccc3s2)c2nc3ccccc3s2)cc(OC)c1O	WT yeast gro inh 74 (no result: Rad51 HR inh)
Cc1ccc(C)c(NC(=S)c2nc3ccccc3s2)c1	KCC2 mod 22 (no result: Rad51 HR inh)
CNC(=O)c1c(C)noc1C	none
O=c1[nH]c2ccc(Cl)cc2c(-c2ccccc2)c1N1CCN(c2ccccn2)CC1	SKKanGAS inh 83.8
CCC(Sc1nc2ccncc2[nH]1)C(=O)Nc1cc(Cl)ccc1C (centres undefined)	none (no result: KCC2 mod, Rad51 HR inh, WT yeast gro inh, Autophagy mod, Ins promoter up)
O=C(NCc1ccccc1)Nc1cccn(Cc2ccccc2)c1=O	none
COc1cccc(Nc2nc(-c3sc(NC(=O)c4ccccc4)nc3C)cs2)c1	WT yeast gro inh 66.5
COc1ccccc1-n1c(SCC(=O)Nc2ccc(C)cc2)nc(O)cc1=O	SKKanGAS inh 63
Cc1cc(Oc2nc3c(C)cccn3c(=O)c2/C=C(\C#N)S(=O)(=O)c2ccccc2)ccc1Cl	none
Oc1cccc2ccc(/C=C/c3ccccc3Br)nc12	SKKanGAS inh 103 (no result: KCC2 mod, Rad51 HR inh, WT yeast gro inh, Autophagy mod, Ins promoter up)
COc1c(N2CCN(C(=S)Nc3ccc(F)cc3)C(C)C2)c(F)cc2c(=O)c(C(=O)O)cn(C3CC3)c12 (centres undefined)	SKKanGAS inh 115.3
CCCCN1C(=O)/C(=C/C=C2\Oc3ccccc3N2CC)SC1=S	Autophagy mod active (no result: Ins promoter up)
Cc1ccccc1CN1CCN(c2nc3ccccc3s2)CC1	none (no result: KCC2 mod, Rad51 HR inh, WT yeast gro inh, Autophagy mod, Ins promoter up)
CCN(CC)c1ccc2cc(-c3nc4ccccc4[nH]3)c(=O)oc2c1	Autophagy mod active (no result: KCC2 mod, Ins promoter up)
